Apaf-1 inh: inhibitors of human Apaf-1 apoptosome, primary screen, biochemical, DEVD-Rh110 fluorescence, uHTS; hit rate 0.71% among 330,000; Apoptotic protease-activating factor 1 (Homo sapiens), O14727; reconstituted apoptosome caspase-3 activity; inhibition, % at 20 µM; active = inhibition of at least 40% at 20 µM
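Material: biochemical Apaf-1 apoptosome reconstitution. Medium: Hepes buffer, pH 7.5. Also added: cytochrome c activation, bis-DEVD rhodamine 110 substrate. Timing: 30 min compound preincubation, 50 min activation, room temperature. Measured by: rhodamine 110 fluorescence at Ex 480/Em 540 nm.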
hiPSC survival: enhancers of single-cell hiPSC survival, primary screen, ATPlite luminescence; survival enhancement, % at 20 µM; 100% = ROCK inhibitor wells, 0% = DMSO; hit rate 0.044% among 360,000; in the data active = survival enhancement above about 18%;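 note: cells exposed to compounds for 16 hours before the ATP read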
UBC13 inh: UBC13 polyubiquitin chain formation inhibitors, primary screen, biochemical, TR-FRET, uHTS; Ubiquitin-conjugating enzyme E2 N (Homo sapiens), P61088; inhibition, % at 20 µM; hit rate 0.47% among 330,000; in the data active = inhibition above about 45%, passing the limit was not always enough
Target sequence (P61088 whole entry, looked up): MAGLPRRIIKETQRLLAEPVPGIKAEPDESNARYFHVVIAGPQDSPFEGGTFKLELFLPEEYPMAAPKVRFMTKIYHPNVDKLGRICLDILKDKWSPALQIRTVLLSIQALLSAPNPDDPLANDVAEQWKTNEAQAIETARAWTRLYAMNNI
MPTP inh: mitochondrial permeability transition pore inhibitors, primary screen, biochemical, isolated mouse mitochondria, absorbance; Ca2+ swelling absorbance, 30 min; hit rate 1.4% among 360,000; inhibition, % at 10 µM;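 active = inhibition of 50% or more, scaled per plate between neutral and stimulator controls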
Granule exo inh: LAMP-1 surface exposure blockers, TALL-104 cells – cell-based, flow cytometry, MLPCN library, primary screen; hit rate 0.66% among 360,000; TALL-104 LAMP-1 surface exposure; cells stimulated with thapsigargin and PMA; inhibition, % at 10 µM;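 active = inhibition above about 55%, limit read from the data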
beta cell repl: inducers of MIN6 beta-cell proliferation, primary screen, ATP luminescence, uHTS; MIN6 cells proliferation, ATPlite luminescence, 48 h; cells starved in 0.2% serum; 100% = growth in 10% serum; proliferation, % at 10 µM; hit rate 0.29% among 330,000; AID 2380, 2010;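 active = compounds whose signal lies at least 3.5 SD above the mean of all wells on their plate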
Rh123 counter: fluorescence retest of MPTP screen hits in isolated mitochondria, single concentration | hit rate 78% among 5,000 | shares compounds with MPTP inh | membrane potential, Rhodamine 123 fluorescence | inhibition, % at 10 µM | AID 624504, 2012; in the data active = inhibition above about 22%
Hits are given with their value. Compounds with a hit are over-represented: about 3% of the library has one in this group of screens.

Cc1ccc(-n2[nH]c(C)c(/C=N/Nc3ccc([N+](=O)[O-])cc3[N+](=O)[O-])c2=O)cc1 was read as Apaf-1 inh inactive, hiPSC survival inactive, UBC13 inh inactive, MPTP inh 112, Granule exo inh inactive, beta cell repl inactive and Rh123 counter 69.
`CC1(C)SC(=S)N(NC(=O)Nc2cccc3ccccc23)C1N(O)C(=O)Nc1ccccc1` (stereo not drawn) gave Apaf-1 inh inactive, hiPSC survival inactive, UBC13 inh inactive, MPTP inh 95, Granule exo inh inactive, beta cell repl inactive and Rh123 counter 74.
`O=C(Nc1cc(Cl)cc2c1-c1ccc(Cl)cc1C2O)C(Cl)Cl` (stereo not drawn) gave hiPSC survival inactive, MPTP inh 92.9, Granule exo inh inactive and Rh123 counter 75.7.
Screening O=C(O)c1ccc(NC2=C/C(=N/S(=O)(=O)c3cccs3)c3ccccc3C2=O)cc1 returned hiPSC survival inactive, MPTP inh inactive and Granule exo inh inactive.
O=S(=O)(NCCNc1ncc(C(F)(F)F)cc1Cl)C(F)(F)F was read as Apaf-1 inh inactive, hiPSC survival inactive, UBC13 inh inactive, MPTP inh 81, Granule exo inh inactive, beta cell repl inactive and Rh123 counter 94.
Cc1ccc(Nc2nc(C)c(CCC(C)C)c(=O)[nH]2)cc1 was read as Apaf-1 inh inactive, hiPSC survival inactive, UBC13 inh inactive, MPTP inh inactive, Granule exo inh inactive and beta cell repl inactive.
`CCOc1ccc(OCC)c(NC(=O)CSc2nc3ccccc3c(=O)n2C)c1` gave Apaf-1 inh inactive, hiPSC survival inactive, UBC13 inh inactive, MPTP inh 93, Granule exo inh inactive, beta cell repl inactive and Rh123 counter 75.
`CCCCOc1ccc(S(=O)(=O)Nc2cccnc2)cc1` gave Apaf-1 inh inactive, hiPSC survival inactive, UBC13 inh inactive, MPTP inh 72, Granule exo inh inactive, beta cell repl inactive and Rh123 counter 59.
CSc1cccc(NC(=O)/C=C/c2cccc(Cl)c2)c1 was read as Apaf-1 inh inactive, hiPSC survival inactive, UBC13 inh inactive, MPTP inh 73, Granule exo inh inactive, beta cell repl inactive and Rh123 counter 82.
`COc1ccc(NC(=O)c2ccc(-c3c(C)noc3C)c3ccoc23)cc1` gave hiPSC survival inactive, MPTP inh inactive and Granule exo inh inactive.
`CCc1nc2c(OCc3cc(Cl)cc(Cl)c3)cccn2c1N(C)C(=O)Nc1ccccc1OC` gave hiPSC survival inactive, MPTP inh inactive and Granule exo inh inactive.
For COc1ccccc1N(C)S(=O)(=O)c1ccc(C(=O)Nc2nccs2)cc1 the results were Apaf-1 inh inactive, hiPSC survival inactive, UBC13 inh inactive, MPTP inh inactive, Granule exo inh inactive and beta cell repl inactive.
Screening CC(C)OC(=O)NC(C)(C)COC(=O)Nc1cccc(Cl)c1 returned Apaf-1 inh inactive, hiPSC survival inactive, UBC13 inh inactive, MPTP inh 81.7, Granule exo inh inactive, beta cell repl inactive and Rh123 counter 96.4.
Screening CC(=O)[C@H]1CC[C@H]2[C@@H]3CC=C4C[C@@H](O)CC[C@]4(C)[C@H]3CC[C@]12C returned Apaf-1 inh inactive, hiPSC survival inactive, UBC13 inh inactive, MPTP inh inactive, Granule exo inh inactive and beta cell repl inactive.
`CSc1cccc(NC(=S)Nc2ccc(F)cc2)c1` gave Apaf-1 inh inactive, hiPSC survival inactive, UBC13 inh inactive, MPTP inh 73, Granule exo inh inactive, beta cell repl inactive and Rh123 counter 85.
For Cc1ccc(S(=O)(=O)N2C[C@@H]3[C@H]4CC[C@H](C4)[C@@H]3[C@@H](C)[C@@H]2c2cn(Cc3ccccc3)c3ccc(F)cc23)cc1 the results were Apaf-1 inh inactive, hiPSC survival inactive, MPTP inh inactive and Granule exo inh inactive.
COc1ccc(CNS(=O)(=O)c2ccc(F)c(C(=O)Nc3ccccc3OC)c2)cc1 was read as Apaf-1 inh inactive, hiPSC survival inactive, UBC13 inh inactive, MPTP inh inactive, Granule exo inh inactive and beta cell repl inactive.
`O=C(Nc1ccc(C(O)(C(F)(F)F)C(F)(F)F)cc1)c1ccc(Cl)c([N+](=O)[O-])c1` gave Apaf-1 inh inactive, hiPSC survival inactive, UBC13 inh inactive, MPTP inh 82.6, Granule exo inh 63.7, beta cell repl inactive and Rh123 counter 67.1.
Screening COc1ccc(C(=O)Nc2ccc(N3CCOCC3)cc2)cc1S(=O)(=O)N1CCOCC1 returned Apaf-1 inh inactive, hiPSC survival inactive, UBC13 inh inactive, MPTP inh inactive, Granule exo inh inactive and beta cell repl inactive.
For CN(C(=O)COC(=O)c1cccs1)c1ccccc1 the results were hiPSC survival inactive, MPTP inh inactive and Granule exo inh inactive.
`C/C(=N/Nc1ccc([N+](=O)[O-])cc1)c1ccc(C)cc1C` gave Apaf-1 inh inactive, hiPSC survival inactive, UBC13 inh inactive, MPTP inh 65, Granule exo inh inactive, beta cell repl inactive and Rh123 counter 60.
`COc1ccc(C(=O)NCC(=O)OCCCOC(=O)CNC(=O)c2ccc(OC)c(OC)c2)cc1OC` gave Apaf-1 inh inactive, hiPSC survival inactive, UBC13 inh inactive, MPTP inh inactive, Granule exo inh inactive and beta cell repl inactive.
`C=C(C(=O)c1ccccc1)C(NC(C)(C)C)c1ccccc1` (stereo not drawn) gave hiPSC survival inactive, MPTP inh inactive and Granule exo inh inactive.
O=C(CN1CCN(S(=O)(=O)c2ccc(Cl)c(Cl)c2)CC1)N1CCCC1 was read as Apaf-1 inh inactive, hiPSC survival inactive, UBC13 inh inactive, MPTP inh inactive, Granule exo inh inactive and beta cell repl inactive.
`O=C(COc1ccc(Br)cc1)NCCN1CCCC1` gave Apaf-1 inh inactive, hiPSC survival inactive, UBC13 inh inactive, MPTP inh inactive, Granule exo inh inactive and beta cell repl inactive.
